Values after ≈ are worked out from the molar mass of the structure shown. Active and inactive are the calls of the source. No cut-off for these calls is given here. Positions of bridges follow the written chain, without caps; N, C: chain ends. Non-standard residues stand in square brackets, D forms with d. Residues, ends and D or L forms follow the SMILES beside them. *: point of attachment. X2 = OC[C@H]1O[C@@H](*)[C@@H](O)[C@@H](O)[C@@H]1O; NMeT = CN[C@H](C(=O)O)[C@@H](C)O; X1 = CCCCCCCCCCCC(O)C(O)C(=O)*; Dhb = C/C=C(\N)C(=O)O
Legend:
[1] = system: Aspergillus niger; experiment: Antifungal activity against Aspergillus niger at 10 ug by disk diffusion assay; type: functional, organism-based
How it was run: (§1)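 Disk diffusion on malt agar plates; each disk carried 10 µg in 30 µL of 50% MeOH.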

[2] = system: Candida albicans; experiment: Antifungal activity against Candida albicans after 24 hrs; type: functional
How it was run: (§2)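 Broth microdilution in RPMI-1640; each well held 240 µL medium, 10 µL inoculum (prepared per NCCLS guidelines) and 50 µL of test solution in 50% MeOH. The test solution was a 2-fold series from a 92 µg/mL stock, 4.6 down to 0.14 µg per 50 µL. A drug-free well served as control. Incubation at 35 °C, 24 h for C. albicans and 48 h for A. fumigatus. Growth was read as OD595. MIC was the highest dilution well free from growth. Run in triplicate.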

[3] = system: Fusarium sambucinum; experiment: Antifungal activity against Fusarium sambucinum at 10 ug by disk diffusion assay; type: functional, organism-based; how it was run: as §1
[4] = system: Aspergillus fumigatus; experiment: Antifungal activity against Aspergillus fumigatus after 48 hrs; type: functional; how it was run: as §2
[5] = system: Streptomyces; experiment: Antimicrobial activity against Streptomyces versicolor at 10 ug by disk diffusion assay; type: functional, organism-based
How it was run: (§3)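 Disk diffusion on LB-agar plates; each disk carried 10 µg in 30 µL of 50% MeOH.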

[6] = system: Bacillus subtilis; experiment: Antimicrobial activity against Bacillus subtilis at 10 ug by disk diffusion assay; type: functional, organism-based; how it was run: as §3
[7] = system: Escherichia coli; experiment: Antimicrobial activity against Escherichia coli at 10 ug by disk diffusion assay; type: functional, organism-based; how it was run: as §3
[8] = system: Ustilago maydis; experiment: Antifungal activity against Ustilago maydis at 10 ug by disk diffusion assay; type: functional, organism-based; conditions: Mycosarcoma maydis; how it was run: as §1
[9] = system: Candida albicans; experiment: Antifungal activity against Candida albicans at 10 ug by disk diffusion assay; type: functional, organism-based; how it was run: as §1
[10] = system: Nakaseomyces glabratus; experiment: Antifungal activity against Candida glabrata at 10 ug by disk diffusion assay; type: functional, organism-based; how it was run: as §1
[11] = system: Aspergillus fumigatus; experiment: Antifungal activity against Aspergillus fumigatus at 10 ug by disk diffusion assay; type: functional, organism-based; how it was run: as §1
[12] = system: Penicillium sp.; experiment: Antifungal activity against Penicillium sp. at 10 ug by disk diffusion assay; type: functional, organism-based; how it was run: as §1

How did the Activity [1] turn out when `C/C=C1\NC(=O)[C@H](Cc2ccc(O)cc2)NC(=O)[C@H]([C@@H](C)O)NC(=O)[C@@H](NC(=O)[C@@H](NC(=O)C(O)C(O)CCCCCCCCCCC)[C@@H](C)O)[C@@H](C)OC(=O)[C@H](CCC(N)=O)NC(=O)[C@H]([C@@H](C)O[C@@H]2O[C@H](CO)[C@@H](O)[C@H](O)[C@@H]2O)N(C)C(=O)CNC(=O)[C@H](CCC(N)=O)NC1=O` (some centres not stated) [HASSALLIDIN A] (X1-TTTY[Dhb]QG[NMeT](X2)Q; ester 2-C) was run?
The Activity was “Active”.

And the MIC [2]?
The MIC was 4.8 µg/mL (≈ 3.47 µM).

And the Activity [3]?
Its Activity is “Active”.

What about the MIC [4] of the same compound?
The MIC was 4.8 µg/mL (≈ 3.47 µM).

And the Activity [5]?
The Activity was “inactive”.

What about the Activity [6] of the same compound?
The Activity was “inactive”.

And the Activity [7]?
The Activity was “inactive”.

What about the Activity [8] of the same compound?
The Activity was “Active”.

And the Activity [9]?
The Activity was “Active”.

And the Activity [10]?
The Activity was “Active”.

And the Activity [11]?
Its Activity is “Active”.

And the Activity [12]?
The Activity was “Active”.
